The record followed here is ChEMBL document CHEMBL3044956, “Nematicidal and antifungal activities of annonaceous acetogenins from Annona squamosa against various plant pathogens” (J Agric Food Chem, 2011).

The subject of experiment [1] is Meloidogyne incognita. Kind of experiment: Nematicidal activity against second juvenile stage (J2) of Meloidogyne incognita (root-knot nematode) assessed as mortality incubated in the dark at 28 degC after 2 days by light microscopy (benficial crop Tomato). It is filed as functional. Particulars: 48 h. The procedure, abridged: (§1)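 M. incognita eggs taken from infected tomato roots with hypochlorite and J2s hatched in Baermann funnels at 28 °C. J2s from the first 3 days kept in 0.01% Tween 20 water and used within 24 h. About 100 J2s per well; stock added 1:100 in DMSO or MeOH (≤1%). Plates kept shaking in the dark at 28 °C, scored by microscope at 1, 2 and 3 days. Mortality Abbott-corrected. Two runs, three replicates each.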

Experiment [2] deals with Meloidogyne incognita. Briefly: Nematicidal activity against second juvenile stage (J2) of Meloidogyne incognita (root-knot nematode) assessed as mortality incubated in the dark at 28 degC after 1 day by light microscopy (benficial crop Tomato). Format: functional. Particulars: 24 h. Put shortly:
as §1

Experiment [3] concerns Meloidogyne incognita. Kind of experiment: Nematicidal activity against second juvenile stage (J2) of Meloidogyne incognita (root-knot nematode) assessed as mortality incubated in the dark at 28 degC after 3 days by light microscopy (benficial crop Tomato). It is filed as functional. Particulars: 72 h. The procedure, abridged: as §1
Experiment [4] concerns Bursaphelenchus xylophilus. Kind of experiment: Nematicidal activity against second juvenile stage (J2) of Bursaphelenchus xylophilus assessed as mortality at >0.33 ug/ml after 2 days by microtiter plate assay method (Beneficial crop Pine). It is filed as functional. The procedure, abridged: (§2)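 Pine wood nematodes reared on B. cinerea mycelia on PDA for 7 days at 28 °C. J2s collected in 0.01% Triton X-100 water and tested in microtiter plates. Compounds in DMSO or MeOH, solvent ≤1%; solvent-only controls. Concentrations 0.004–1 μg/mL. Mortality Abbott-corrected; LC50 by probit. Two runs, three replicates each.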

Experiment [5] relates to Bursaphelenchus xylophilus. Briefly: Nematicidal activity against second juvenile stage (J2) of Bursaphelenchus xylophilus assessed as mortality after 2 days by microtiter plate assay method (Beneficial crop Pine). Format: functional. Particulars: 48 h. Put shortly:
as §2

The test system of experiment [6] is Puccinia recondita. Briefly: In vivo antifungal activity against Puccinia recondita infected wheat seedlings assessed as reduction in wheat leaf rust disease symptoms development at 2 ug/ml treated 1 day before spore inoculation measured 7 days after inoculation. Format: functional. The arrangement: scale not given: the % may be the effect or the level left. The procedure, abridged: (§3)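 Potted seedlings sprayed to runoff with material dissolved in MeOH and diluted in 0.025% Tween 20 (5% MeOH); controls got the Tween/MeOH solution alone. Inoculated with spores or mycelial suspension 1 day later. Infected leaf or sheath area rated 3–7 days after inoculation; % control = 100(A−B)/A. Randomized complete block design, three replicates, run in duplicate; Tukey HSD.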

Experiment [7] concerns Puccinia recondita. Briefly: In vivo antifungal activity against Puccinia recondita infected wheat seedlings assessed as reduction in wheat leaf rust disease symptoms development at 10 ug/ml treated 1 day before spore inoculation measured 7 days after inoculation. Format: functional. Also noted: scale not given: the % may be the effect or the level left. Put shortly: as §3

Experiment [8] relates to Colletotrichum coccodes. Kind of experiment: In vivo antifungal activity against Colletotrichum coccodes infected red pepper seedlings assessed as control of red pepper anthracnose development at 250 ug/ml treated 1 day before spore inoculation measured 3-7 days after inoculation. It is filed as functional. Put shortly: as §3
For experiment [9], the system named is Botrytis cinerea. Briefly: In vivo antifungal activity against Botryotinia fuckeliana infected in tomato seedlings assessed as control of tomato gray mold disease development at 250 ug/ml treated 1 day before spore inoculation measured 3-7 days after inoculation. Format: functional. The procedure, abridged: as §3
For experiment [10], the system named is Phytophthora infestans. Kind of experiment: Antifungal activity against Phytophthora infestans assessed as inhibition of zoospore germination incubated in the dark at 20 degC for 24 hr by light microscopy. Format: functional, organism-based. Put shortly: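 Zoospores released by chilling sporangia 1 h at 4 °C, then filtered to remove sporangia. Test solution in MeOH mixed 1:100 with the suspension (1% MeOH control), loaded onto hole-slide glasses and kept humid at 20 °C for 24 h in the dark. Germinated cells counted per hole by light microscope. Experiment repeated, mean ± SD.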

The test system of experiment [11] is Blumeria hordei. Briefly: In vivo antifungal activity against Blumeria graminis f. sp. hordei infected barley seedlings assessed as control of barley powdery mildew disease development at 250 ug/ml treated 1 day before spore inoculation measured 3-7 days after inoculation. Format: functional. The procedure, abridged: as §3
Experiment [12] relates to Rhizoctonia solani. Kind of experiment: In vivo antifungal activity against Rhizoctonia solani infected rice seedlings assessed as control of rice sheath blight disease development at 125 ug/ml treated 1 day before spore inoculation measured 3-7 days after inoculation. It is filed as functional. Put shortly:
as §3

Experiment [13] has as its system Blumeria hordei. Briefly: In vivo antifungal activity against Blumeria graminis f. sp. hordei infected barley seedlings assessed as control of barley powdery mildew disease development at 500 ug/ml treated 1 day before spore inoculation measured 3-7 days after inoculation. It is filed as functional. Put shortly:
as §3

In experiment [14] the test system is Pyricularia oryzae. Briefly: In vivo antifungal activity against Magnaporthe oryzae infected rice seedlings assessed as control of rice blast disease development at 125 ug/ml treated 1 day before spore inoculation measured 3-7 days after inoculation. Format: functional. The procedure, abridged:
as §3

The subject of experiment [15] is Pyricularia oryzae. Briefly: In vivo antifungal activity against Magnaporthe oryzae infected rice seedlings assessed as control of rice blast disease development at 250 ug/ml treated 1 day before spore inoculation measured 3-7 days after inoculation. It is filed as functional. The procedure, abridged: as §3
Experiment [16] has as its system Colletotrichum coccodes. Briefly: In vivo antifungal activity against Colletotrichum coccodes infected red pepper seedlings assessed as control of red pepper anthracnose development at 125 ug/ml treated 1 day before spore inoculation measured 3-7 days after inoculation. It is filed as functional. The procedure, abridged: as §3
Experiment [17] relates to Puccinia recondita. Briefly: In vivo antifungal activity against Puccinia recondita infected wheat seedlings assessed as reduction in wheat leaf rust disease symptoms development at 250 ug/ml treated 1 day before spore inoculation measured 7 days after inoculation. The arrangement: scale not given: the % may be the effect or the level left. Format: functional. The procedure, abridged:
as §3

Experiment [18] concerns Puccinia recondita. Briefly: In vivo antifungal activity against Puccinia recondita infected wheat seedlings assessed as reduction in wheat leaf rust disease symptoms development at 500 ug/ml treated 1 day before spore inoculation measured 7 days after inoculation. It is filed as functional. The arrangement: scale not given: the % may be the effect or the level left. The procedure, abridged: as §3

The test system of experiment [19] is Phytophthora infestans. Kind of experiment: Antifungal activity against Phytophthora infestans assessed as inhibition of radial mycelial growth at 11.11 to 900 ug/ml incubated at 20 degC for 5 to 7 days by poison plate assay. Format: functional. The procedure, abridged: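 Poison-plate assay: material in MeOH added 1:100 to V8-agar at 50 °C, 2 mL per well of six-well plates, centre-inoculated with a 5 mm plug from the colony margin. Incubated at 20 °C until control growth reached the edge. Controls were 1% MeOH. Read as % inhibition of radial growth. Two runs, four replicates each. IC50 by probit.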

The test system of experiment [20] is Botrytis cinerea. Kind of experiment: In vivo antifungal activity against Botryotinia fuckeliana infected in tomato seedlings assessed as control of tomato gray mold disease development at 125 ug/ml treated 1 day before spore inoculation measured 3-7 days after inoculation. It is filed as functional. Put shortly: as §3
The subject of experiment [21] is Colletotrichum coccodes. Briefly: In vivo antifungal activity against Colletotrichum coccodes infected red pepper seedlings assessed as control of red pepper anthracnose development at 500 ug/ml treated 1 day before spore inoculation measured 3-7 days after inoculation. It is filed as functional. The procedure, abridged:
as §3

Experiment [22] deals with Botrytis cinerea. Kind of experiment: In vivo antifungal activity against Botryotinia fuckeliana infected in tomato seedlings assessed as control of tomato gray mold disease development at 500 ug/ml treated 1 day before spore inoculation measured 3-7 days after inoculation. It is filed as functional. The procedure, abridged: as §3
Experiment [23] relates to Phytophthora infestans. Briefly: Antifungal activity against Phytophthora infestans assessed as inhibition of sporangium germination incubated at 20 degC for 24 hr by light microscopy. It is filed as functional, organism-based. Put shortly:
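Sporangium germination: compounds serially diluted in MeOH (12500 to 391 μg/mL as stock series), sporangia incubated 24 h at 20 °C. About 100 sporangia per replicate scored for germination by light microscope. Experiment repeated, mean ± SD. IC50 by probit.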

In experiment [24] the test system is Rhizoctonia solani. Briefly: In vivo antifungal activity against Rhizoctonia solani infected rice seedlings assessed as control of rice sheath blight disease development at 250 ug/ml treated 1 day before spore inoculation measured 3-7 days after inoculation. It is filed as functional. Put shortly: as §3
Experiment [25] deals with Phytophthora infestans. Kind of experiment: In vivo antifungal activity against Phytophthora infestans zoospores infected tomato seedlings assessed as control of tomato late blight disease development treated 1 day before spore inoculation measured 3 days after inoculation. Format: functional, organism-based. The procedure, abridged:
as §3

In experiment [26] the test system is Pyricularia oryzae. Briefly: In vivo antifungal activity against Magnaporthe oryzae infected rice seedlings assessed as control of rice blast disease development at 500 ug/ml treated 1 day before spore inoculation measured 3-7 days after inoculation. Format: functional. Put shortly: as §3
Experiment [27] has as its system Blumeria hordei. Kind of experiment: In vivo antifungal activity against Blumeria graminis f. sp. hordei infected barley seedlings assessed as control of barley powdery mildew disease development at 125 ug/ml treated 1 day before spore inoculation measured 3-7 days after inoculation. Format: functional. The procedure, abridged: as §3
Experiment [28] relates to Rhizoctonia solani. Briefly: In vivo antifungal activity against Rhizoctonia solani infected rice seedlings assessed as control of rice sheath blight disease development at 500 ug/ml treated 1 day before spore inoculation measured 3-7 days after inoculation. Format: functional. Put shortly: as §3
For experiment [29], the system named is Puccinia recondita. Kind of experiment: In vivo antifungal activity against Puccinia recondita infected wheat seedlings assessed as reduction in wheat leaf rust disease symptoms development at 125 ug/ml treated 1 day before spore inoculation measured 7 days after inoculation. Format: functional. Also noted: scale not given: the % may be the effect or the level left. The procedure, abridged: as §3

Experiment [30] relates to Blumeria hordei. Kind of experiment: In vivo antifungal activity against Blumeria graminis f. sp. hordei infected barley seedlings assessed as control of barley powdery mildew disease development at 1 ug/ml treated 1 day before spore inoculation measured 3-7 days after inoculation. It is filed as functional. Put shortly:
as §3

Experiment [31] concerns Blumeria hordei. Briefly: In vivo antifungal activity against Blumeria graminis f. sp. hordei infected barley seedlings assessed as control of barley powdery mildew disease development at 100 ug/ml treated 1 day before spore inoculation measured 3-7 days after inoculation. Format: functional. The procedure, abridged:
as §3

Values after ≈ are worked out from the molar mass of the structure shown.

In general, LC50 refers to the concentration lethal to half of the exposed cells or organisms. In the case of `O=C/C=C/c1ccccc1` [CINNAMALDEHYDE], the LC50 in experiment [1] was 13.9 µg/mL (≈ 105 µM); in experiment [2] it was 15.1 µg/mL (≈ 115 µM); in experiment [3], 12.2 µg/mL (≈ 92.6 µM).

For orientation: mortality means the share of the test organisms that died. For the compound `CCCCCCCCCC[C@H](O)[C@H]1CC[C@H]([C@H]2CC[C@H]([C@H](O)CCCCCCCCCCCCC3=C[C@H](C)OC3=O)O2)O1` [BULLANIN], in [4], the mortality came to 100%. Also, the LC50 in [5] is 0.018 µg/mL.

On to `C[Si](Cn1cncn1)(c1ccc(F)cc1)c1ccc(F)cc1` [FLUSILAZOLE], for which the values for the Activity in experiment [6] and in [7] were 78% and 100%, respectively.

Turning to `CCCCCCCCCC[C@@H](O)[C@H]1CC[C@H]([C@H](O)CCCCCCCCCCCCCCC2=C[C@H](C)OC2=O)O1` (relative stereo) [REL-ANNOTEMOYIN-1], the LC50 in experiment [5] was 0.947 µg/mL.

For orientation: IC50 means the midpoint of a concentration-inhibition curve. Consider `CCCCCC[C@H](O)CCC[C@@H](O)[C@H]1CC[C@H]([C@H]2CC[C@H]([C@H](O)CCCCCCCCCCCCC3=C[C@H](C)OC3=O)O2)O1` (relative stereo) [REL-SQUAMOCIN], for which the Activity in [8], in [9], in [11], in [12], in experiment [13] and in experiment [14] was 0% throughout. The Activity was found to be 0% in experiment [15]; 0% in experiment [16]; 20% in [17]; 83.3% in experiment [18]; 0% in experiment [20]; 0% in experiment [21]. The Activity in experiment [22] is 0%; in [24] it was 11.8%; in [25], “Dose-dependent effect”; in [26], 50%; in experiment [27], 0%; in [28], 0%. Further, the Activity in [29] is on record as 0%. The IC50 in [10] came to 3.05 µg/mL (≈ 4.9 µM); in experiment [23], 1.24 µg/mL (≈ 1.99 µM). The inhibition result in experiment [10] and in experiment [23] was “Dose-dependent effect” in each case. Further, the LC50 in [1] is over 100 µg/mL; in [2] it was over 100 µg/mL; in experiment [3], 54.9 µg/mL (≈ 88.1 µM); in experiment [5], 0.006 µg/mL. Moreover, the “growth inhibition (GI)” value in [19] is on record as 31%. In addition, the mortality in experiment [4] is reported as 100%.

As for `CCCCNC(=O)n1c(NC(=O)OC)nc2ccccc21` [BENOMYL], the Activity in [30] is on record as 75%; in experiment [31] it was 100%.

For `CCCCCCCCCCCC[C@@H](O)[C@H]1CC[C@H]([C@H](O)CCCCCCCCCCCCC2=C[C@H](C)OC2=O)O1` (relative stereo) [REL-SOLAMIN], in [5], the LC50 was over 1 µg/mL.
